From PubChem
The full list was thinned out, with hits kept by preference.
INS-1E_rescue = preserves ATP levels in cytokine-treated INS-1E cells | INS-1E cytokine-induced death, ATP luminescence, 48 h; normalised: neutral wells 0, positive control 100 | protection from cytokine-induced ATP loss, % at 10 µM | 0.1% of 20,000 active | AID 488910;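 active means mean replicate protection from cytokine-induced ATP loss at least 50% and at least 75% of replicates each reaching 50%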
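Assay system: INS-1E rat insulinoma cells. Amount: 8000 cells per well. Medium: phenol-red-free RPMI with 5% fetal bovine serum. Reagent: IL-1β, TNF-α and IFN-γ cytokine mix. Doses: one compound concentration, pin transfer. Schedule: 48 h co-treatment, 10 min post-lysis read. Detection: CellTiter-Glo luminescence measuring cellular ATP.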
T_cruzi_HTS = blocks T. cruzi growth inside host cells | intracellular Trypanosoma cruzi in host cells, plate reader | activity score (inhibition), % at 5.01 µM | 4.9% of 22,000 active | AID 651903; in the data active means activity score above about 55%;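 further: parasites and compound incubated about four days before reading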
A1_apoptosis_2 = A1 inhibition read as caspase activation. MEF A1-2A-BIM cells, caspase-Glo luminescence, 3 h; percent of clofoctol response, DMSO zero. caspase activation, % (concentration not given with the values). 24,000 tested, under 10 active; in the data active means caspase activation above about 5.9%
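Evaluation: Caspase-3/7 activity from luminescence increase | Assay system: A1-2A-BIM mouse embryonic fibroblasts | Quantity: 2500 MEF cells/well | Medium: RPMI-1640 plus 10% FBS | Detection: Caspase-Glo 3/7 luminescence, 1 h at room temperature | Dosing: 50 nL compound per well, pinned | Timing: Cells settled overnight, compound exposure 3 h at 37 °C, 5% CO2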
A number is an active result; – = inactive; ? = inconclusive; · = no result given.

SMILES INS-1E_rescue T_cruzi_HTS A1_apoptosis_2
CN(C)c1ccc(/C=N/NC(=O)c2ccccc2O)cc1 – – ·
C[C@H]1CN([C@@H](C)CO)C(=O)c2cccc(NC(=O)c3nc4ccccc4s3)c2O[C@@H]1CN(C)S(=O)(=O)c1ccc(F)cc1 – 67.4 –
COC(=O)c1ccc(/C=N/NC(=O)c2cccc(C(=O)NO)c2)cc1 – – –
C[C@H]1CN([C@@H](C)CO)C(=O)Cc2cc(NC(=O)Nc3cccc4ccccc34)ccc2O[C@H]1CN(C)Cc1ccc(-c2ccccc2)cc1 – – ·
O=C(CCCCCCC(=O)N/N=C\c1ccc(O)c2ccccc12)NO 151 – –
C[C@@H]1CCCCO[C@H](CN(C)Cc2ccc(Cl)c(Cl)c2)[C@@H](C)CN([C@@H](C)CO)C(=O)c2cc(NS(=O)(=O)c3ccc(F)cc3)ccc2O1 · · –
Cc1cc(C(=O)Nc2cccc3c2O[C@@H](CN(C)Cc2ccc(-c4ccccc4)cc2)[C@@H](C)CN([C@H](C)CO)C3=O)n(C)n1 – 64 –
C[C@H]1CN([C@@H](C)CO)C(=O)c2cccc(NC(=O)c3nc4ccccc4s3)c2O[C@@H]1CN(C)Cc1ccc(-c2ccccc2)cc1 – 72.9 –
COC(=O)CCCCCCC(=O)N/N=C/c1ccccc1Cl – – ·
O=C(N/N=C/c1cn(Cc2ccccc2)c2ccccc12)c1ccccc1O – – ·
C[C@@H]1CN([C@H](C)CO)C(=O)c2cccc(NC(=O)c3nc4ccccc4s3)c2O[C@@H]1CN(C)Cc1ccc2c(c1)OCO2 – – –
C[C@@H]1CN([C@H](C)CO)C(=O)Cc2cc(NS(=O)(=O)c3ccc(Cl)cc3)ccc2O[C@H]1CN(C)Cc1ccc(Oc2ccccc2)cc1 – 64 ·
Cc1cc(C(=O)Nc2cccc3c2O[C@H](CN(C)Cc2ccc(C(F)(F)F)cc2)[C@H](C)CN([C@@H](C)CO)C3=O)n(C)n1 – – –
COc1ccc(Br)c(/C=N/NC(=O)c2ccccn2)c1 – – –
C[C@@H]1CN([C@H](C)CO)C(=O)c2cc(NS(=O)(=O)c3ccc(Cl)cc3)ccc2O[C@@H]1CN(C)Cc1ccc(-c2ccccc2)cc1 – – –
COc1ccc(CN(C)C[C@@H]2Oc3ccc(NC(=O)Nc4cccc5ccccc45)cc3CC(=O)N([C@@H](C)CO)C[C@@H]2C)cc1 – – –
C[C@H]1CN([C@@H](C)CO)C(=O)c2cccc(NC(=O)c3nc4ccccc4s3)c2O[C@@H]1CN(C)S(=O)(=O)c1ccc(Cl)cc1 – 78.5 –
Cn1cc(/C=N\NC(=O)c2ccccc2O)c2ccccc21 – – ·
C[C@@H]1CN([C@@H](C)CO)C(=O)Cc2cc(NS(=O)(=O)c3ccc(F)cc3)ccc2O[C@@H]1CN(C)S(=O)(=O)c1ccc(Cl)cc1 – 65.1 ·
C[C@@H]1CN([C@H](C)CO)C(=O)Cc2cc(NS(=O)(=O)c3cccs3)ccc2O[C@@H]1CN(C)Cc1ccc(C(=O)Nc2ccccc2N)cc1 – – –
C[C@H]1CN([C@@H](C)CO)C(=O)c2cccc(NC(=O)c3ccncc3)c2O[C@@H]1CN(C)Cc1ccc2c(c1)OCO2 – 78.2 –
C[C@H](CO)N1C[C@H](C)[C@H](CN(C)C(=O)Nc2ccccc2)Oc2c(NC(=O)Nc3cccc4ccccc34)cccc2C1=O – 63.4 –
C=CCNC(=O)[C@@H]1[C@H]2C(=O)O[C@H](c3ccccc3)[C@H](c3ccccc3)N2[C@H](c2ccc(OCCO)cc2)[C@@]12C(=O)Nc1ccccc12 · · –
CN(CCO)c1ccc(/C=N/NC(=O)c2ccccc2O)cc1 – – –
C[C@@H]1CN([C@@H](C)CO)C(=O)Cc2cc(NC(=O)Nc3cccc4ccccc34)ccc2O[C@@H]1CN(C)Cc1ccc(Cl)c(Cl)c1 – 64.7 ·
SMILES INS-1E_rescue T_cruzi_HTS A1_apoptosis_2
C[C@@H]1CN([C@H](C)CO)C(=O)c2cccc(NC(=O)c3nc4ccccc4s3)c2O[C@@H]1CN(C)Cc1ccc(C(F)(F)F)cc1 – – ·
C[C@H]1CCCCO[C@@H](CN(C)CC2CCCCC2)[C@@H](C)CN([C@@H](C)CO)C(=O)c2cc(NC(=O)Nc3ccc(C(F)(F)F)cc3)ccc2O1 · · –
C[C@@H]1CCCCO[C@H](CN(C)S(C)(=O)=O)[C@@H](C)CN([C@H](C)CO)C(=O)c2cc(NS(C)(=O)=O)ccc2O1 – – ·
C=C(C)[C@@H]1CC=C(/C=N/NC(=O)c2ccccn2)CC1 – – ·
C[C@@H]1CN([C@H](C)CO)C(=O)c2cc(NS(=O)(=O)c3cccs3)ccc2O[C@@H]1CN(C)Cc1ccc(C(=O)Nc2ccccc2N)cc1 – 63.5 ·
C[C@H](CO)N1C[C@H](C)[C@H](CN(C)Cc2ccc(Oc3ccccc3)cc2)Oc2ccc(NC(=O)Nc3cccc4ccccc34)cc2CC1=O – – ·
COc1ccc(S(=O)(=O)N(C)C[C@@H]2Oc3ccc(NS(=O)(=O)c4ccccc4)cc3CC(=O)N([C@H](C)CO)C[C@H]2C)cc1 – – –
O=C(N/N=C/c1ccc2ccccc2n1)c1ccccc1O – – ·
C[C@H](CO)N1C[C@H](C)[C@H](CN(C)C(=O)Nc2ccccc2)Oc2ncc(-c3cccc(C(F)(F)F)c3)cc2C1=O · 63.9 –
CC(C)(C)OC(=O)N1CCC[C@H]1/C=N/NC(=O)CCCCCC(=O)Nc1ccccc1O – – ·
O=C(O)CCCCCC(=O)N/N=C/c1cccnc1 – – ·
COc1ccc(S(=O)(=O)N(C)C[C@H]2Oc3ccc(NS(=O)(=O)c4ccc(F)cc4)cc3CC(=O)N([C@@H](C)CO)C[C@H]2C)cc1 – – –
COc1cccc(S(=O)(=O)N(C)C[C@@H]2Oc3ncc(C#CCN(C)C)cc3C(=O)N([C@H](C)CO)C[C@@H]2C)c1 – – –
Cc1ccc(S(=O)(=O)N(c2cccc(N=[N+]=[N-])c2)S(=O)(=O)c2ccc(C)cc2)cc1 · · –
C[C@@H]1CN([C@@H](C)CO)C(=O)Cc2cc(NC(=O)Cc3cn(C)c4ccccc34)ccc2O[C@@H]1CN(C)Cc1ccncc1 – 64.8 –
CC(C)NC(=O)Nc1ccc2c(c1)C(=O)N([C@@H](C)CO)C[C@H](C)[C@H](CN(C)Cc1ccc(C(=O)Nc3ccccc3N)cc1)O2 – ? ·
C[C@@H]1CN([C@H](C)CO)C(=O)c2cc(NS(=O)(=O)c3ccccc3)ccc2O[C@H]1CN(C)Cc1ccc(C(=O)Nc2ccccc2N)cc1 – – ·
COc1cc(Cl)c(/C=N\NC(=O)CCCCC(=O)NO)c(Cl)c1OC 68 – –
O=C(NO)c1cccc(C(=O)N/N=C/c2cccc(Oc3ccccc3)c2)c1 – – –
C=CCOC(=O)[C@H]1[C@@H]2C(=O)O[C@@H](c3ccccc3)[C@@H](c3ccccc3)N2[C@@H](c2ccc(OCCOC(=O)[C@H]3C[C@H]4C(=O)N[C@@H](CCCCNC(C)=O)C(=O)N4[C@H]3c3ccc(O)cc3)cc2)[C@]12C(=O)Nc1ccccc12 · · –
COc1ccc(CN(C)C[C@@H]2Oc3ccc(NS(=O)(=O)c4ccc(C)cc4)cc3CC(=O)N([C@H](C)CO)C[C@H]2C)cc1 – 68 ·
